Data set [1] in a line: Ratio of prodrug conversion in human NHDF supernatants assessed as ALP-mediated WR-1065 formation at 75 mins to prodrug conversion in human MCF7 cell supernatants assessed as ALP-mediated WR-1065 formation at 75 mins. Format: ADME, cell-based. To be noted: mcf7, 1.25 h.
Data set [2] in a line: Prodrug conversion in human MCF7 cell supernatants assessed as ALP-mediated WR-1065 formation at 4 mM after 20 to 75 mins by LC-MS/MS analysis. Format: ADME, cell-based. To be noted: mcf7, 4000 µM.
For data set [3], the system named is MCF7. As to the kind of experiment: Induction of DNA damage in gamma irradiated human MCF7 cells assessed as increase in median number of […]/53BP1 foci per nucleus at 4 mM preincubated for 15 mins followed by gamma irradiation measured after 60 to 120 mins by confocal fluorescence microscopic analysis. Format: functional, cell-based. The method in brief: (§1)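 NHDF fibroblasts or MCF7 cells, with or without 4 mM amifostine added 15 min before 1 Gy γ-irradiation. Sampled at 5, 60 and 120 min post-irradiation and fixed in paraformaldehyde to keep nuclei 3D-intact. γH2AX and 53BP1 were immunodetected and imaged by high-resolution confocal microscopy. A DSB was scored only as a γH2AX focus colocalizing with 53BP1 above a minimum size set for each time point. Read-out: median foci per nucleus.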

The subject of data set [4] is NHDF. As to the kind of experiment: Induction of DNA DSB repair in gamma irradiated human NHDF assessed as median number of […]/53BP1 foci per nucleus preincubated for 15 mins followed by gamma irradiation measured after 120 mins by confocal fluorescence microscopic analysis relative to control. Format: functional, cell-based. The method in brief:
as §1

The test system of data set [5] is MCF7. The experiment in a line: Induction of DNA damage in gamma irradiated human MCF7 cells assessed as median number of […]/53BP1 foci per nucleus at 4 mM preincubated for 15 mins followed by gamma irradiation measured after 60 mins by confocal fluorescence microscopic analysis relative to control.
Data set [6] is described as follows: Ratio of prodrug conversion in human NHDF assessed as ALP-mediated WR-1065 formation at 75 mins to prodrug conversion in human MCF7 cells assessed as ALP-mediated WR-1065 formation at 75 mins. Format: ADME, cell-based. To be noted: mcf7, 1.25 h.
In data set [7] the test system is MCF7. The experiment in a line: Reduction of DNA DSB repair in gamma irradiated human MCF7 cells at 4 mM preincubated for 15 mins followed by gamma irradiation measured after 60 to 120 mins by neutral comet assay. Format: functional, cell-based.
The test system of data set [8] is NHDF. As to the kind of experiment: Induction of DNA DSB repair in gamma irradiated human NHDF assessed as decrease in median number of […]/53BP1 foci per nucleus at 4 mM preincubated for 15 mins followed by gamma irradiation measured after 60 mins by confocal fluorescence microscopic analysis relative to 5 mins postirradiation. Format: functional. Details: scale not given: the % may be the effect or the level left. The method in brief:
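NHDF fibroblasts, with or without 4 mM amifostine 15 min before 1 Gy γ-rays, fixed in paraformaldehyde (3D-preserved). γH2AX foci colocalizing with 53BP1 and above a size threshold set per time point were counted by high-resolution confocal microscopy. Repair efficiency was taken as the median DSBs per nucleus at 5 min minus that at 60 min post-irradiation.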

The test system of data set [9] is NHDF. As to the kind of experiment: Protection against DNA damage in gamma irradiated human NHDF assessed as decrease in double strand breakage of DNA at 4 mM preincubated for 15 mins followed by gamma irradiation measured after 5 mins by neutral comet assay. Format: functional, cell-based.
In data set [10] the test system is NHDF. The experiment in a line: Protection against DNA damage in gamma irradiated human NHDF assessed as decrease in median number of gammaH2AX/53BP1 foci per nucleus at 4 mM preincubated for 15 mins followed by gamma irradiation measured after 5 mins by confocal fluorescence microscopic analysis relative to control. Format: functional. Details: scale not given: the % may be the effect or the level left. The method in brief:
as §1

The test system of data set [11] is MCF7. As to the kind of experiment: Reduction of DNA DSB repair in gamma irradiated human MCF7 cells assessed as median number of […]/53BP1 foci per nucleus at 4 mM preincubated for 15 mins followed by gamma irradiation measured after 60 mins by confocal fluorescence microscopic analysis relative to control. Format: functional. Details: scale not given: the % may be the effect or the level left. The procedure, abridged: as §1

Data set [12] can be described thus: Ratio of prodrug conversion in human NHDF assessed as ALP-mediated WR-1065 formation at 20 mins to prodrug conversion in human MCF7 cells assessed as ALP-mediated WR-1065 formation at 20 mins. Format: ADME, cell-based. To be noted: mcf7, 20 min.
The nature of data set [13]: Ratio of prodrug conversion in human NHDF supernatants assessed as ALP-mediated WR-1065 formation at 20 mins to prodrug conversion in human MCF7 cell supernatants assessed as ALP-mediated WR-1065 formation at 20 mins. Format: ADME, cell-based. To be noted: mcf7, 20 min.
Data set [14] is described as follows: Prodrug conversion in human MCF7 cells assessed as ALP-mediated WR-1065 formation at 4 mM after 20 to 75 mins by LC-MS/MS analysis. Format: ADME, cell-based. To be noted: mcf7, 4000 µM.
Data set [15] relates to NHDF. As to the kind of experiment: Protection against DNA damage in gamma irradiated human NHDF assessed as decrease in median number of gammaH2AX/53BP1 foci per nucleus at 4 mM preincubated for 15 mins followed by gamma irradiation measured after 60 mins by confocal fluorescence microscopic analysis relative to control. Further details: scale not given: the % may be the effect or the level left. Format: functional. The procedure, abridged:
as §1

Data set [16] is described as follows: Prodrug conversion in human NHDF cells assessed as ALP-mediated WR-1065 formation at 4 mM after 20 to 75 mins by LC-MS/MS analysis. Format: ADME, cell-based. To be noted: 4000 µM.
In data set [17] the test system is NHDF. As to the kind of experiment: Induction of DNA DSB repair in gamma irradiated human NHDF at 4 mM preincubated for 15 mins followed by gamma irradiation measured after 60 to 120 mins by neutral comet assay. Format: functional, cell-based.
Data set [18] relates to NHDF. As to the kind of experiment: Drug uptake in human NHDF at 4 mM after 20 to 75 mins by LC-MS/MS analysis. Format: ADME, cell-based. To be noted: 4000 µM.
The subject of data set [19] is MCF7. The experiment in a line: Induction of DNA damage in gamma irradiated human MCF7 cells assessed as increase in double strand breakage of DNA at 4 mM preincubated for 15 mins followed by gamma irradiation measured after 5 mins by neutral comet assay. Format: functional, cell-based.
The test system of data set [20] is MCF7. The experiment in a line: Decrease in median number of […]/53BP1 foci per nucleus in gamma irradiated human MCF7 cells at 4 mM preincubated for 15 mins followed by gamma irradiation measured after 5 mins by confocal fluorescence microscopic analysis relative to control. Details: scale not given: the % may be the effect or the level left. Format: functional. The method in brief:
(§2)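 Cells received 4 mM drug 15 min before 1 Gy γ-irradiation and were sampled at 5, 60 and 120 min post-irradiation. They were fixed in paraformaldehyde to keep nuclei in 3D and immunostained for γH2AX and 53BP1. Imaging used high-resolution confocal microscopy. A DSB was scored only where a γH2AX focus colocalized with 53BP1 and met a minimum size set separately for each time point. The read-out was median foci per nucleus against untreated irradiated cells.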

Data set [21] concerns NHDF. The experiment in a line: Induction of DNA DSB repair in gamma irradiated human NHDF assessed as median number of […]/53BP1 foci per nucleus at 4 mM preincubated for 15 mins followed by gamma irradiation measured after 60 mins by confocal fluorescence microscopic analysis relative to control. Format: functional. The method in brief: as §2
Data set [22] concerns MCF7. The experiment in a line: Decrease in median number of […]/53BP1 foci per nucleus in gamma irradiated human MCF7 cells at 4 mM preincubated for 15 mins followed by gamma irradiation measured after 60 mins by confocal fluorescence microscopic analysis relative to control. Format: functional. Further details: scale not given: the % may be the effect or the level left. The method in brief:
as §2

In data set [23] the test system is MCF7. As to the kind of experiment: Drug uptake in human MCF7 cells at 4 mM after 20 to 75 mins by LC-MS/MS analysis. Format: ADME, cell-based. To be noted: mcf7, 4000 µM.

Each structure is given as a SMILES string. Active and inactive are the calls of the source.

Take `NCCCNCCSP(=O)(O)O` [AMIFOSTINE]: the Ratio in [1] is 2.17; in data set [6], 1.47; in [12], 2.56; in [13], 1.62. Also, the Drug metabolism entry in [2], in [14] and in data set [16] was “metabolite_detected” throughout. Further, the outcome in the data set on MCF7 [3], in the data set on NHDF [4], with MCF7 [7], in the data set on NHDF [9] and with NHDF [17] was Active. In addition, the Activity with MCF7 [5] stood at 137.5%; in the data set with NHDF [8] it was 10%; with NHDF [10], 75.8%; in the data set with MCF7 [11] it was 20.7%; with NHDF [15], 61.9%.
As for `NCCCNCCS` [WR-1065], the Drug uptake in the data set with NHDF [18] and in the data set with MCF7 [23] was more than 90% in each case. In the data set on MCF7 [19], the result was inactive. Further, the outcome with MCF7 [7], in the data set with NHDF [9] and in the data set with NHDF [17] was Active. The Activity in the data set on MCF7 [20] was 75%; in the data set with NHDF [10], 65.2%; in the data set on NHDF [21] it was 17.7%; with MCF7 [22], 82.9%; in the data set on NHDF [15] it was 50%.

(Values after ChEMBL document CHEMBL3804829, “Two New Faces of Amifostine: Protector from DNA Damage in Normal Cells and Inhibitor of DNA Repair in Cancer Cells” (J Med Chem, 2016).)
